Assay outcomes as filed in PubChem BioAssay.
A selection: hits, their analogues and other compounds. The true share with any hit is near 2.2%.
IEC-6 cytotox: IEC-6 cytotoxicity, counter-screen for KLF5 inhibitors | luminescence viability | inhibition, % at 5 µM | actives 0.78% (n = 290,000) | AID 1825; in the data active = inhibition above about 22%;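 note: 0% = plate median of test compound wells and 100% = cytotoxic reference compound wells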
Ba/F3 V617F tox: reduce viability of Ba/F3 cells dependent on JAK2V617F; Ba/F3 EpoR-JAK2V617F viability, ATP luminescence; inhibition, % at 5.6 µM; actives 1.1% (n = 220,000); AID 1446;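 active = inhibition above the campaign mean plus 3 SD over all tested compounds, cut at about 24% in these data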;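 note: cytokine-independent growth of Ba/F3 cells driven by EpoR plus mutant JAK2; 0% = DMSO-treated cells and 100% = JAK inhibitor I control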
APP 5UTR inh: APP translation inhibition. inhibition, % at 2 µM. actives 0.82% (n = 190,000). SH-SY5Y APP 5'UTR-luciferase reporter, luminescence;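 active = inhibition above a set limit, derived from the sample mean plus 3 SD, cut at about 45% in these data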
MT stabilizer: microtubule stabilizers in HeLa cells; HeLa tubulin immunostaining HCS, 24 h; share of cells brighter than vehicle mean+2SD; % tubulin-high responders, % at 10 µM; actives 0.83% (n = 200,000);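 active = plate Z-score above 3 for both tubulin-high and condensed-nucleus cell shares, with cell loss under 80%, at 10 µM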;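 note: anti alpha tubulin signal scored within the nucleus-defined area of each cell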
BaF3 parental: reduces parental Ba/F3 cell viability, JAK2V617F counter-screen; actives 1.1% (n = 220,000); CellTiter-Glo ATP luminescence; inhibition, % at 5.6 µM;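 active = inhibition above a per-campaign cutoff, the mean inhibition of all tested compounds plus 3 SD, cut at about 27% in these data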;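 note: 0% = DMSO wells and 100% = JAK Inhibitor I control wells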
bCat nuc transl: beta-catenin nuclear translocation modulation; HeLa beta-catenin nuclear translocation, immunofluorescence imaging; nuclear translocation activity, % at 5 µM; actives 0.3% (n = 190,000); AID 1665;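 active = nuclear translocation activity above 50% at 5 µM, with a well cell count of 50 or more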;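 note: per-cell ratio of nuclear to cytoplasmic median beta-catenin stain intensity; plate controls were DMSO negative control for no effect and GSK-3 inhibitor IX positive control for full effect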
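Test system: human HeLa cells, endogenous beta-catenin. Times: 24 h compound exposure, 37°C. Measured by: beta-catenin immunofluorescence imaging with DAPI.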
BaF3 parental 2: parental Ba/F3 viability inhibition for JAK2V617F counter-screen; inhibition, % at 5.6 µM; actives 31% (n = 580); shares compounds with Ba/F3 V617F tox; CellTiter-Glo luminescence; cells kept alive by added IL-3;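 active = cell growth inhibition above the hit limit set in the earlier mutant JAK2 cell screen, cut at about 27% in these data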;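 note: plate controls were DMSO-treated cells for no effect and JAK Inhibitor I control wells for full effect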
JAK2V617F conf: confirmation: loss of viability in JAK2V617F-dependent Ba/F3 cells | Ba/F3 EpoR-JAK2V617F viability, CellTiter-Glo luminescence | shares compounds with Ba/F3 V617F tox | actives 66% (n = 580) | inhibition, % at 5.6 µM | AID 1521;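 active = mean inhibition above the hit cutoff derived in the earlier primary screen, cut at about 25% in these data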;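 note: 0% = DMSO-treated cells and 100% = JAK inhibitor I control wells; higher means lower luminescence from reduced cell ATP and viability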
The depositor's hits bear a star; · = no result shown.

SMILES | IEC-6 cytotox | Ba/F3 V617F tox | APP 5UTR inh | MT stabilizer | BaF3 parental | bCat nuc transl | BaF3 parental 2 | JAK2V617F conf
COc1ccc(-c2noc(CN(C)C(=O)c3ccoc3C)n2)cc1 | 2 | · | · | · | · | · | · | ·
CC(=O)Oc1ccccc1C(=O)NC(C)CCc1ccccc1 (centres undefined) | 6 | · | · | · | · | · | · | ·
Cc1cc(NC(=O)COC(=O)COc2cccc3c2OC(C)(C)C3)no1 | -1 | 0 | 11 | 3 | 5 | -6 | · | ·
O=S1(=O)C=C(Sc2nnc(-c3ccccc3)o2)c2ccccc21 | -2 | 34* | 96* | 2 | -6 | -1 | 94* | 98*
Cc1ccc(S(=O)(=O)NCc2ccc(C(=O)N(C)CCC#N)cc2)cc1 | 1 | 93* | · | 2 | 3 | -2 | -2 | 4
COCc1cc(=O)[nH]c(SCC(=O)Nc2ccccc2)n1 | -11 | 95* | -11 | 4 | -4 | -7 | -4 | -2
COc1cc2c(cc1NC(=O)c1cccc([N+](=O)[O-])c1C)oc1ccccc12 | 6 | 53* | -8 | 4 | 1 | 2 | -5 | 5
Cc1noc(C)c1S(=O)(=O)N(Cc1ccccc1)C(C)C | 4 | -1 | · | · | 2 | -3 | · | ·
CC(=O)c1ccc(NC(=O)CCOc2cc(C)ccc2C)cc1 | 8 | · | · | · | · | · | · | ·
Cc1cccc(NC(=O)c2cc(-c3cccnc3)nc3c(C)cccc23)n1 | 3 | · | · | · | · | · | · | ·
CCCCOc1ccccc1C1C(C(=O)OC)=CN(CC)C=C1C(=O)OC | 13 | 29* | 2 | 2 | 26 | -2 | 30* | 35*
CCN(CC)c1ccc2c(c1)OC(N)=C(C#N)C2c1cccnc1 (centres undefined) | 9 | 83* | 94* | 20* | 13 | 65* | 78* | 98*
Cc1ccc(S(=O)(=O)Nc2nnc(C3CCCCC3)s2)cc1 | 6 | · | · | · | · | · | · | ·
Clc1ccc(CN2C3=NCCN3c3ccccc32)cc1Cl | 0 | 4 | -3 | 3 | 5 | 2 | · | ·
COC(=O)/C=C/c1ccc(OC(=O)OC)c(OC(=O)OC)c1 | 2 | 30* | 22 | 6 | 7 | 0 | 3 | 82*
O=C(CCl)N(c1ccc(Cl)cc1)c1c[nH]c2ccccc12 | 4 | 72* | 18 | 23 | 12 | 0 | 73* | 99*
O=C(NCc1ccco1)c1ccc(CS(=O)Cc2ccc(Cl)cc2)o1 (centres undefined) | 1 | · | · | · | · | · | · | ·
Cc1ccc(S(=O)(=O)N(CCCN2CCCC2=O)Cc2cc3c(C)ccc(C)c3[nH]c2=O)cc1 | 5 | 62* | -2 | 1 | 23 | -3 | -6 | 12
COc1ccc(Nc2nc3ccc(C)cc3cc2C#N)c(OC)c1 | 4 | -2 | 4 | 7 | 2 | -2 | · | ·
CC(=O)Oc1ccc(Cl)cc1/C=C/c1cc(OC(C)=O)c2ccccc2n1 | 10 | 24* | 1 | 2 | 23 | -3 | 30* | 48*
Cc1ccc(CSc2nnc(-c3ccc4c(c3)OCO4)o2)cc1 | -1 | -2 | -11 | 1 | 2 | 1 | · | ·
O=C(Nc1ccc(NC(=S)NC(=O)C(c2ccccc2)c2ccccc2)cc1)c1ccccc1 | 5 | 28* | 1 | 40* | 8 | · | 29* | 64*
O=C(O)CC(C(=O)Nc1ccc(Cl)cc1)N1CCCCCC1 (centres undefined) | -6 | · | · | · | · | · | · | ·
CCc1ccc(NC(=O)c2noc3c2CCc2ccccc2-3)cc1 | 3 | 61* | -1 | 1 | 24 | · | -3 | -13
CC1CCN(CCCNC(=O)c2cc3c(Cl)nc4ccccc4c3s2)CC1 | 5 | 34* | 10 | 3 | 11 | 3 | 4 | 71*
CC1=CC(C)(C)N(S(=O)(=O)c2ccc(C)cc2)c2ccccc21 | 5 | 30* | 20 | 12 | 11 | · | 46* | 94*
Clc1ccc(-n2nnnc2Sc2ncnc3sccc23)cc1 | 4 | 26* | 92* | 4 | 1 | · | 1 | 88*
